Results taken from ChEMBL document CHEMBL3425454, “Synthesis, biological evaluation and modeling studies of terphenyl topoisomerase IIα inhibitors as anticancer agents” (Eur J Med Chem, 2015).
Activity calls are given as the source filed them. The rule behind the calls is not given here.

How the values were obtained:
MDA-MB-435 = experiment: Cytotoxicity against human MDA-MB-435 cells assessed as cell growth inhibition after 72 hrs by MTT assay; format: functional, cell-based; settings: MDA-MB-435, 72 h
Outline: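 MDA-MB-435 cells treated in triplicate with a range of concentrations for 72 h at 37°C, 5% CO2. Medium then replaced, MTT (5 mg/mL) added for 4 h, followed by overnight lysis in 10% SDS/5% isobutanol/12 mM HCl. Absorbance read at 590 nm; inhibition computed against control and blank wells. IC50 = concentration giving 50% growth inhibition, mean±SD of three experiments.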

[1] = molecular target: DNA topoisomerase 2-alpha (Homo sapiens) (UniProt P11388); experiment: Inhibition of human recombinant topoisomerase-2 alpha assessed as conversion of negatively supercoiled plasmid DNA pBR322 to relaxed DNA at 100 uM after 30 mins by agarose gel electrophoresis
Outline: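 Recombinant human TOP2α (1 unit) incubated with 0.5 μg supercoiled pBR322 in 10 mM Tris-HCl pH 7.9, 50 mM NaCl, 50 mM KCl, 5 mM MgCl2, 1 mM EDTA, 1 mM ATP, BSA; 30 min at 30 °C. Stopped with 7 mM EDTA. Products resolved on 1% agarose in TAE at 5 V/cm for 2 h and stained with ethidium bromide. Performed at least in duplicate.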

[2] = molecular target: T1, Topoisomerase I (Bos taurus) (UniProt Q2HPH0); experiment: Inhibition of calf thymus topoisomerase-1 assessed as conversion of negatively supercoiled plasmid DNA pBR322 to relaxed DNA at 100 uM after 30 mins by agarose gel electrophoresis
T1 sequence (whole entry): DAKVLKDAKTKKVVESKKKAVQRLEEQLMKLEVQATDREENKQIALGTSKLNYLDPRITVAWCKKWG
Outline: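 Relaxation of 0.5 μg supercoiled pBR322 by 1 unit calf thymus TOP1 in 10 mM Tris-HCl pH 7.9, 150 mM NaCl, 0.1% BSA, 1 mM spermidine, 5% glycerol; 30 min at 37 °C. Reaction stopped with sarcosyl/bromophenol blue/glycerol. Products run on 1% agarose in TAE at 5 V/cm for 2 h and stained with ethidium bromide (0.5 μg/mL). Performed at least in duplicate.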

[3] = molecular target: DNA topoisomerase 2-alpha (Homo sapiens) (UniProt P11388); experiment: Inhibition of human recombinant topoisomerase-2 alpha-mediated DNA cleavage using circular supercoiled plasmid DNA as substrate
[4] = molecular target: DNA topoisomerase 2-alpha (Homo sapiens) (UniProt P11388); experiment: Inhibition of human recombinant topoisomerase-2 alpha assessed as topoisomerase poison activity using circular supercoiled plasmid DNA as substrate

Chain of DNA topoisomerase 2-alpha (Homo sapiens) (P11388 whole entry): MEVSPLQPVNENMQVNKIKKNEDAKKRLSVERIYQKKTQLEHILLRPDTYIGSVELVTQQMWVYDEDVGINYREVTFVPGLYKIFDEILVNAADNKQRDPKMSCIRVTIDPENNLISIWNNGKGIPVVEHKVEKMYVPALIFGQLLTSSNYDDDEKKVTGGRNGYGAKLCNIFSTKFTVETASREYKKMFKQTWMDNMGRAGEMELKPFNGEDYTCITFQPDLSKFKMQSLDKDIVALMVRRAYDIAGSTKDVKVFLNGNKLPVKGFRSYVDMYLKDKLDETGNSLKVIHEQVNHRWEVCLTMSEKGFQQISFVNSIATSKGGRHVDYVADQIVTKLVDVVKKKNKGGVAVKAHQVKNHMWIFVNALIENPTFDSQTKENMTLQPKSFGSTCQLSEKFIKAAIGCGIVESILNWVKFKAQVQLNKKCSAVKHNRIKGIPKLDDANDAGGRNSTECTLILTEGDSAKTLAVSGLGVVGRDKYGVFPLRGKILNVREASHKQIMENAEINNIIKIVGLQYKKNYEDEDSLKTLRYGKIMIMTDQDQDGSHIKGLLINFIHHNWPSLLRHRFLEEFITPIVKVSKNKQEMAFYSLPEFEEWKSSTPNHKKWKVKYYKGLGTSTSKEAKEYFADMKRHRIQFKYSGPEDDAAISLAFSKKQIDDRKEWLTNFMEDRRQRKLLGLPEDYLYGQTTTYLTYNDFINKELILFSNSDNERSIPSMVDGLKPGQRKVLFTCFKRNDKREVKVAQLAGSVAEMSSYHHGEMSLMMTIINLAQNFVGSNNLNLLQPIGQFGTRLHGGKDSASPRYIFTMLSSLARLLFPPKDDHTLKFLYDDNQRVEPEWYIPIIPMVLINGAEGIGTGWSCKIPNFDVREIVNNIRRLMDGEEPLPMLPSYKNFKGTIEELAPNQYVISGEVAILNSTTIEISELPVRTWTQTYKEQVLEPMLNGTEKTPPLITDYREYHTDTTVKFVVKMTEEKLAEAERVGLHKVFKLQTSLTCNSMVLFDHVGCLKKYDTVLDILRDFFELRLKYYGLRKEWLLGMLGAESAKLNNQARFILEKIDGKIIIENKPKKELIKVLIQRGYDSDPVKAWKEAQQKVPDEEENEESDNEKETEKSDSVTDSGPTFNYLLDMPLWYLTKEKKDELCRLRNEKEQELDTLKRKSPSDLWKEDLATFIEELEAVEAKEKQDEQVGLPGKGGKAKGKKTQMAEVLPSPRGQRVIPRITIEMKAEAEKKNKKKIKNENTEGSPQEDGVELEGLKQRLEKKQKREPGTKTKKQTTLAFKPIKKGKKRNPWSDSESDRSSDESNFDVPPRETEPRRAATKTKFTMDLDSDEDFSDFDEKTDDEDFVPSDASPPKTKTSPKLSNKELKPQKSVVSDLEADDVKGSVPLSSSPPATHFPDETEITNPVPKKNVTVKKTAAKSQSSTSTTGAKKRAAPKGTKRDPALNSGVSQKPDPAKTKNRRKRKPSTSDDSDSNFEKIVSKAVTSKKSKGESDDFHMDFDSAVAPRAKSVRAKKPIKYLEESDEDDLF

`CCOc1c(-c2ccc(O)cc2)ccc(-c2ccc(O)cc2)c1OCC` was tested, and the IC50 (MDA-MB-435) was 41.8 µM.

`Oc1ccc(-c2ccc(-c3ccc(O)c(O)c3)c(O)c2O)cc1` gave an IC50 (MDA-MB-435) of 4.1 µM.

For `COc1c(-c2ccc(O)cc2)ccc(-c2ccc(O)cc2)c1OC`, the IC50 (MDA-MB-435) was 14.7 µM and the inhibition [1] was “Active”.

In the case of `Oc1ccc(-c2ccc(-c3ccc(O)c(O)c3)c(O)c2O)cc1O`, the IC50 (MDA-MB-435) is reported as 3.96 µM, the inhibition [2] is reported as “Active” and the inhibition [1] is reported as “Active”. For the same compound, the inhibition [3] was “Active” and the inhibition [4] was “inactive”.

`COC(=O)c1cc(-c2ccc(-c3ccc(O)cc3)c(OC)c2OC)ccc1O` showed an IC50 (MDA-MB-435) of 44.8 µM.

Work on `COc1ccc(-c2ccc(-c3ccc(C(=O)O)cc3)c(OC)c2OC)cc1OC` yielded an IC50 (MDA-MB-435) greater than 100 µM.

In the case of `O=C(O)c1ccc(-c2ccc(-c3ccc(O)c(O)c3)c(O)c2O)cc1`, the IC50 (MDA-MB-435) is reported as greater than 100 µM.

`COc1ccc(-c2ccc(-c3ccc(OC)cc3)c(OC(C)=O)c2OC(C)=O)cc1` showed an IC50 (MDA-MB-435) of 96.8 µM.

For `COc1ccc(-c2ccc(-c3ccc(OC)c(OC)c3)c(OC)c2OC)cc1OC`, the IC50 (MDA-MB-435) was 90.8 µM.

Work on `COc1c(-c2ccc(O)c([N+](=O)[O-])c2)ccc(-c2ccc(O)c([N+](=O)[O-])c2)c1OC` yielded an IC50 (MDA-MB-435) of 61.8 µM.

`O=C(O)c1cc(-c2ccc(-c3ccc(O)cc3)c(O)c2O)ccc1O` was tested, and the IC50 (MDA-MB-435) was 99.8 µM.

For `COC(=O)c1ccc(-c2ccc(-c3ccc(O)cc3)c(OC)c2OC)cc1O`, the IC50 (MDA-MB-435) was 20.9 µM.

In the case of `Oc1ccc(-c2ccc(-c3ccc(O)cc3)c(O)c2O)cc1`, the IC50 (MDA-MB-435) is reported as greater than 100 µM.

Compound `COc1ccc(-c2ccc(-c3ccc(OC)c(OC)c3)c(OC(C)=O)c2OC(C)=O)cc1OC` has an IC50 (MDA-MB-435) greater than 100 µM.

`COc1cc([C@@H]2c3cc4c(cc3[C@@H](O[C@@H]3O[C@@H]5CO[C@@H](C)O[C@H]5[C@H](O)[C@H]3O)[C@H]3COC(=O)[C@H]23)OCO4)cc(OC)c1O` [ETOPOSIDE] was tested, and the IC50 (MDA-MB-435) was 2.81 µM and the inhibition [1] was “Active”.

`CCOc1c(-c2ccc(OC)c(OC)c2)ccc(-c2ccc(OC)c(OC)c2)c1OCC` showed an IC50 (MDA-MB-435) greater than 100 µM.

Compound `O=C(O)c1ccc(-c2ccc(-c3ccc(O)cc3)c(O)c2O)cc1O` has an IC50 (MDA-MB-435) of 36.8 µM.

With `COc1ccc(-c2cccc(OC)c2OC)cc1OC` the IC50 (MDA-MB-435) was 23.1 µM.

With `COc1c(-c2ccc(O)cc2)ccc(-c2ccc(O)c(C(=O)O)c2)c1OC` the IC50 (MDA-MB-435) was greater than 100 µM.

`COc1c(-c2ccc(O)cc2)ccc(-c2ccc(C(=O)O)c(O)c2)c1OC` gave an IC50 (MDA-MB-435) greater than 100 µM.

`O=[N+]([O-])c1cc(-c2ccc(O)c([N+](=O)[O-])c2)ccc1O` showed an IC50 (MDA-MB-435) greater than 100 µM.
